Measurements published in ChEMBL document CHEMBL3244193, “Design of species- or isozyme-specific enzyme inhibitors. 3. Species and isozymic differences between mammalian and bacterial adenylate kinases in substituent tolerance in an enzyme-substrate complex” (J Med Chem, 1979).

How the values were obtained:
Escherichia coli [1] = test: Activity of Escherichia coli adenylate kinase by Lineweaver-Burk plot analysis relative to ATP
In short: (§1)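 Substrate kinetics in a pyruvate kinase/lactate dehydrogenase-coupled assay: 0.1 M Tris-HCl pH 7.6, 2 mM MgSO4, 0.12 M KCl, 0.3 mM PEP, 0.38 mM NADH, 0.25 mM AMP. A340 change over 5 min at 23 °C. Derivatives screened first at ca. 0.8 mM. Five or more substrate levels; KM and Vmax (relative to ATP) taken from linear Lineweaver-Burk plots.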

Escherichia coli [2] = test: Activity of Escherichia coli adenylate kinase by Lineweaver-Burk plot analysis; in short: as §1
[3] = test system: O=C(CI)NCCCCCNc1ncnc2c1ncn2[C@@H]1O[C@H](COP(=O)(O)OP(=O)(O)OP(=O)(O)O)[C@@H](O)[C@H]1O; test: (§2) Activity of Sprague-Dawley rat liver adenylate kinase 2 by Lineweaver-Burk plot analysis relative to ATP; in short: as §1
[4] = test system: CSc1nc2c(N)ncnc2n1[C@@H]1O[C@H](COP(=O)(O)OP(=O)(O)OP(=O)(O)O)[C@@H](O)[C@H]1O; test: as §2; in short: as §1
[5] = test system: Nc1ncnc2c1ncn2[C@@H]1O[C@H](COP(=O)(O)OP(=O)(O)OP(=O)(O)O)[C@@H](O)[C@H]1O; test: as §2; in short: as §1
[6] = test system: CCCSc1nc2c(N)ncnc2n1[C@@H]1O[C@H](COP(=O)(O)OP(=O)(O)OP(=O)(O)O)[C@@H](O)[C@H]1O; test: as §2; in short: as §1
[7] = test system: O=C(CI)NCCCCCNc1ncnc2c1ncn2[C@@H]1O[C@H](COP(=O)(O)OP(=O)(O)OP(=O)(O)O)[C@@H](O)[C@H]1O; test: (§3) Activity of Sprague-Dawley rat liver adenylate kinase 2 by Lineweaver-Burk plot analysis; in short: as §1
[8] = test system: CSc1nc2c(N)ncnc2n1[C@@H]1O[C@H](COP(=O)(O)OP(=O)(O)OP(=O)(O)O)[C@@H](O)[C@H]1O; test: as §3; in short: as §1
[9] = test system: Nc1ncnc2c1ncn2[C@@H]1O[C@H](COP(=O)(O)OP(=O)(O)OP(=O)(O)O)[C@@H](O)[C@H]1O; test: as §3; in short: as §1
[10] = test system: CCCSc1nc2c(N)ncnc2n1[C@@H]1O[C@H](COP(=O)(O)OP(=O)(O)OP(=O)(O)O)[C@@H](O)[C@H]1O; test: as §3; in short: as §1

Nc1ncnc2c1ncn2[C@@H]1O[C@H](COP(=O)(O)OP(=O)(O)OP(=O)(O)O)[C@@H](O)[C@H]1O
Vmax (Escherichia coli [1]): 0.06%

O=C(CI)NCCCCNc1ncnc2c1ncn2[C@@H]1O[C@H](COP(=O)(O)OP(=O)(O)OP(=O)(O)O)[C@@H](O)[C@H]1O
Km (Escherichia coli [1]): 2500 µM
Vmax (Escherichia coli [2]): 0.12%

Adenylate kinase 2, mitochondrial (Rattus norvegicus) (from UniProt P29410)
Vmax [3]: 21%
Vmax [4]: 5%
Vmax [5]: 100%
Vmax [6]: 15.7%
Km [7]: 1000 µM
Km [8]: 180 µM
Km [9]: 90 µM
Km [10]: 60 µM
